Reference: ChEMBL document CHEMBL4020842, “Discovery of N1-(4-((7-Cyclopentyl-6-(dimethylcarbamoyl)-7 H-pyrrolo[2,3- d]pyrimidin-2-yl)amino)phenyl)- N8-hydroxyoctanediamide as a Novel Inhibitor Targeting Cyclin-dependent Kinase 4/9 (CDK4/9) and Histone Deacetlyase1 (HDAC1) against Malignant Cancer” (J Med Chem, 2018)
Values after ≈ are worked out from the molar mass of the structure shown. Active and inactive are the calls of the source. No cut-off for these calls is given here.

What was measured:
[1] = target: Calcium/calmodulin-dependent protein kinase kinase 2 (Homo sapiens, UniProt Q96RR4); test: Inhibition of recombinant human full length C-terminal 6His-tagged CaMKK2 expressed in baculovirus infected sf21 cells
Calcium/calmodulin-dependent protein kinase kinase 2, sequence (Q96RR4 whole entry): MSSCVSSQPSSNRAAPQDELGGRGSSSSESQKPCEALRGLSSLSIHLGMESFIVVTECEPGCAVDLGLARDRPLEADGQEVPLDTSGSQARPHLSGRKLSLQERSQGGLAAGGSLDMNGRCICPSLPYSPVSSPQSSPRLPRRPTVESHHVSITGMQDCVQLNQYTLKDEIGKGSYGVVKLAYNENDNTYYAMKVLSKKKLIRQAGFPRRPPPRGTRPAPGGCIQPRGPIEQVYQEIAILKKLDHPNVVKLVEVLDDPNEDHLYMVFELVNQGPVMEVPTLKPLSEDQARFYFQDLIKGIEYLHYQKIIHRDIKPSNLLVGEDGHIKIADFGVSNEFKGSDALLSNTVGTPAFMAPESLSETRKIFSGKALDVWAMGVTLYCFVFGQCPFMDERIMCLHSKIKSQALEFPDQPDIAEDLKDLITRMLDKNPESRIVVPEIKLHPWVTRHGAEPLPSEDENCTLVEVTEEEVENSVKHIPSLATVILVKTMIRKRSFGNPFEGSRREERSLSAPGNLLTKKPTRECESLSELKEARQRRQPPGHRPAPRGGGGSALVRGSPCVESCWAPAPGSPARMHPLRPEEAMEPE

Hep 3B2 [2] = test: Cell cycle arrest in human Hep3B cells assessed as accumulation at G0/G1 phase at 625 nM after 24 hrs by propidium iodide staining based flow cytometry; format: functional
Procedure, shortened: (§1)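 Cells were exposed for 24 h to a range of concentrations (625 nM, 2.5 and 10 µM), with DMSO vehicle as control. They were then stained with propidium iodide and analysed by flow cytometry to obtain the percentages of cells in G0/G1, S and G2 phases.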

Hep 3B2 [3] = test: Induction of apoptosis in human Hep3B cells assessed as live cells at 10 uM after 48 hrs by annexin V-FITC/propidium iodide staining based flow cytometry (reference value: 97.9%); format: functional
HepG2 [4] = test: Induction of apoptosis in human HepG2 cells assessed as late apoptotic cells at 10 uM after 48 hrs by annexin V-FITC/propidium iodide staining based flow cytometry (reference value: 0.64%); format: functional
T47D [5] = test: Induction of apoptosis in human T47D cells assessed as live cells at 10 uM after 48 hrs by annexin V-FITC/propidium iodide staining based flow cytometry (reference value: 85.3%); format: functional
T47D [6] = test: Induction of apoptosis in human T47D cells assessed as late apoptotic cells at 5 uM after 48 hrs by annexin V-FITC/propidium iodide staining based flow cytometry (reference value: 6.16%); format: functional
MDA-MB-231 [7] = test: Cell cycle arrest in human MDA-MB-231 cells assessed as accumulation at G0/G1 phase at 625 nM after 24 hrs by propidium iodide staining based flow cytometry; format: functional; procedure, shortened: as §1
NCI-H460 [8] = test: Induction of apoptosis in human NCI-H460 cells assessed as early apoptotic cells at 10 uM after 48 hrs by annexin V-FITC/propidium iodide staining based flow cytometry (reference value: 0.11%); format: functional
CDK4/CDK9 (Homo sapiens) [9] = target: T1, CDK4/CDK9 (Homo sapiens) (UniProt P11802+P50750); test: Inhibition of CDK4/CDK9 in human MDA-MB-231 cells assessed as reduction in Rb phosphorylation at Ser807/811 residues at 1 uM after 48 hrs by Western blot method; format: cell-based
T1 sequence (P11802 whole entry, looked up): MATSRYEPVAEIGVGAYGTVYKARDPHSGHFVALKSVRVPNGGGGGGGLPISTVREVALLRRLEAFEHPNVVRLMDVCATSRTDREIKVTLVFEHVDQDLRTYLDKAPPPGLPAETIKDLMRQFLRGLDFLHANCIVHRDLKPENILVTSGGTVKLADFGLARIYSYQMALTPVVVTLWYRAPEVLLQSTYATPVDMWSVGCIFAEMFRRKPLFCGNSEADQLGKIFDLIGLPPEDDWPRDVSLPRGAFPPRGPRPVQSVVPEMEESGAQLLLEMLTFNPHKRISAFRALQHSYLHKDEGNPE
T1 sequence (P50750 whole entry, looked up): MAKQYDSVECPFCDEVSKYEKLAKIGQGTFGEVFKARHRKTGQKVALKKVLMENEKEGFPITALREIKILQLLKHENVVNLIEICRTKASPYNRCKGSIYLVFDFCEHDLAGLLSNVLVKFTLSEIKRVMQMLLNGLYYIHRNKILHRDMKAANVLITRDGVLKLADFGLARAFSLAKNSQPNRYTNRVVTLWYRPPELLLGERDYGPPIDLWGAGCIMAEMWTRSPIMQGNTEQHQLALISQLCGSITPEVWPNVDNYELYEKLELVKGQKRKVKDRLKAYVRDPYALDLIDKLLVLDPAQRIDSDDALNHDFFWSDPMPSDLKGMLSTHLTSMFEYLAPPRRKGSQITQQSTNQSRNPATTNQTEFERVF

MDA-MB-231 [10] = test: Induction of apoptosis in human MDA-MB-231 cells assessed as live cells at 5 uM after 48 hrs by annexin V-FITC/propidium iodide staining based flow cytometry (reference value: 98.1%); format: functional
[11] = target: Serine/threonine-protein kinase TAO2 (Homo sapiens, UniProt Q9UL54); test: Inhibition of recombinant human N-terminal His6-tagged TAO2 expressed in sf21 cells
Serine/threonine-protein kinase TAO2, sequence (Q9UL54 whole entry): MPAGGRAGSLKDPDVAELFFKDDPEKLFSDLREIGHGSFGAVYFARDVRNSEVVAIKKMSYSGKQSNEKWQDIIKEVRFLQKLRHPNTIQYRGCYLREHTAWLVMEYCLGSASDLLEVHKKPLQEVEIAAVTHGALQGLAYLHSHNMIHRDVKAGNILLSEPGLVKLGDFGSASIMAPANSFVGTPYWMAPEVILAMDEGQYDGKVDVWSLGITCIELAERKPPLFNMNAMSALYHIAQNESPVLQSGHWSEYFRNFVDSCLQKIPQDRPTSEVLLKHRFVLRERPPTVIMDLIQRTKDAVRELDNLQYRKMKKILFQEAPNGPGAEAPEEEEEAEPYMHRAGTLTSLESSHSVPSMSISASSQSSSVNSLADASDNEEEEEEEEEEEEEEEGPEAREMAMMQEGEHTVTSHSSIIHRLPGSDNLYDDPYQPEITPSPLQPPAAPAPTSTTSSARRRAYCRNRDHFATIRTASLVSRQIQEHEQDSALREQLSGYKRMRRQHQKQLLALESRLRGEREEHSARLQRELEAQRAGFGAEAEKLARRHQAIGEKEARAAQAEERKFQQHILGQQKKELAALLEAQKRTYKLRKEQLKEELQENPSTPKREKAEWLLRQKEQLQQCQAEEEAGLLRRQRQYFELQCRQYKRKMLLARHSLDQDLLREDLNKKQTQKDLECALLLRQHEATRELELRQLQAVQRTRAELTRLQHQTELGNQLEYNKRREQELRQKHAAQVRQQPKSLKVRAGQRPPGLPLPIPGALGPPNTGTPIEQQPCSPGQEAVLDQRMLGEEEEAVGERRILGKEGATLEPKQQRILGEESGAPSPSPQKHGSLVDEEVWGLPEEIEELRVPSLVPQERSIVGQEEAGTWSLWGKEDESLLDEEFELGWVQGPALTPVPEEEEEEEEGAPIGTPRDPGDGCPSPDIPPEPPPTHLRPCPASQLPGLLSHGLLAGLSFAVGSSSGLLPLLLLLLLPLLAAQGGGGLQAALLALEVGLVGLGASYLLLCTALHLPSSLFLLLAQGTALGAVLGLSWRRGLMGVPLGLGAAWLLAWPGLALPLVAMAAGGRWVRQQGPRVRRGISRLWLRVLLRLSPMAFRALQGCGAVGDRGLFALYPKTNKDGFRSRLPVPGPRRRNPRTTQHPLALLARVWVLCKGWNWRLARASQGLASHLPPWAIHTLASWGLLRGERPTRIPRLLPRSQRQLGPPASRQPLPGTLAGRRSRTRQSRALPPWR

[12] = AUC (0 to infinity) in Sprague-Dawley rat at 20 mg/kg, iv administered as single dose by HPLC analysis; format: ADME, organism-based; design: dose 20 mg/kg, route intravenous, time infinity; conditions: in vivo
T47D [13] = test: Induction of apoptosis in human T47D cells assessed as early apoptotic cells at 10 uM after 48 hrs by annexin V-FITC/propidium iodide staining based flow cytometry (reference value: 7.7%); format: functional
NCI-H460 [14] = test: Cell cycle arrest in human NCI-H460 cells assessed as accumulation at G2 phase at 2.5 to 10 uM after 24 hrs by propidium iodide staining based flow cytometry; format: functional; procedure, shortened: as §1
MDA-MB-231 [15] = test: Induction of apoptosis in human MDA-MB-231 cells after 48 hrs by annexin V-FITC/propidium iodide staining based flow cytometry; format: functional, cell-based
HepG2 [16] = test: Induction of apoptosis in human HepG2 cells assessed as necrotic cells at 5 uM after 48 hrs by annexin V-FITC/propidium iodide staining based flow cytometry (reference value: 2.32%); format: functional
[17] = target: Cyclin-dependent kinase 2/cyclin E1 (Homo sapiens) (UniProt P24864+P24941); test: Inhibition of recombinant human full length C-terminal 6His-tagged CDK2/N-terminal GST-tagged Cyclin-E co-expressed in baculovirus infected sf21 cells at 1 uM using histone H1 substrate in presence of [gamma33P]ATP after 10 mins by scintillation counting method relative to control
T47D [18] = test: Induction of apoptosis in human T47D cells assessed as necrotic cells at 1 uM after 48 hrs by annexin V-FITC/propidium iodide staining based flow cytometry (reference value: 0.8%); format: functional
NCI-H460 [19] = test: Cell cycle arrest in human NCI-H460 cells assessed as accumulation at G0/G1 phase at 625 nM after 24 hrs by propidium iodide staining based flow cytometry; format: functional; procedure, shortened: as §1
Histone deacetylase 1 [20] = target: T2, Histone deacetylase 1 (Homo sapiens, UniProt Q13547); test: Inhibition of HDAC1 in human A549 cells assessed as increase in acetylated-histone H3 level at 1 to 5 uM after 48 hrs by Western blot method; format: cell-based
T2 sequence (Q13547 whole entry): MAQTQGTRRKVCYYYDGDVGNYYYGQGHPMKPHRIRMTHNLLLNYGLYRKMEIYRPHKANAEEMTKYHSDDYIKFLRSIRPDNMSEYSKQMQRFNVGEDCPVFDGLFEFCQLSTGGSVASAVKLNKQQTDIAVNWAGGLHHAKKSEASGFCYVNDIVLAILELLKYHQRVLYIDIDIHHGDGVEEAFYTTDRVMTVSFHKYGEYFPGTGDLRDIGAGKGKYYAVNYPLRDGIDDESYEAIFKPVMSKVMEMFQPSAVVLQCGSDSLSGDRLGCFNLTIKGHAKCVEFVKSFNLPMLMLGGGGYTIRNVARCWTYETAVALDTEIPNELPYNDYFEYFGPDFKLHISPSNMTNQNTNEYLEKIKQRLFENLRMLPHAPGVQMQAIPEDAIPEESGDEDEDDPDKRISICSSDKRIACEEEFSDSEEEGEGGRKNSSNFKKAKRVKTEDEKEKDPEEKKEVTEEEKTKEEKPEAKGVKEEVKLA

[21] = Aqueous solubility in pH 7.4 PBS buffer at 1 mg sonicated for 24 hrs and incubated under unstirred condition for 24 hrs by HPLC method; format: physicochemical
A549 = test: Induction of apoptosis in human A549 cells assessed as live cells at 10 uM after 48 hrs by annexin V-FITC/propidium iodide staining based flow cytometry (reference value: 92.7%); format: functional
4T1 = test: Cytotoxicity against mouse 4T1 cells assessed as reduction in cell viability after 72 hrs by CCK8 assay; format: functional, cell-based; conditions: 4T1, 72 h
Histone deacetylase 1 [22] = target: T2, Histone deacetylase 1; test: Inhibition of HDAC1 (unknown origin)
NCI-H460 [23] = test: Induction of apoptosis in human NCI-H460 cells assessed as necrotic cells at 10 uM after 48 hrs by annexin V-FITC/propidium iodide staining based flow cytometry (reference value: 1.34%); format: functional
Mus musculus = test: Toxicity in Balb/c mouse assessed as overt signs of toxicity at 45 to 130 mg/kg, ip for 16 consecutive days; format: organism-based; conditions: in vivo
CDK4/CDK9 (Homo sapiens) [24] = target: T1, CDK4/CDK9 (Homo sapiens); test: Inhibition of CDK4/CDK9 in human A549 cells assessed as reduction in Rb phosphorylation at Ser807/811 residues at 1 uM after 48 hrs by Western blot method; format: cell-based
T47D [25] = test: Induction of apoptosis in human T47D cells assessed as reduction in Bcl2 protein expression after 48 hrs by Western blot method; format: functional, cell-based
Procedure, shortened: (§2)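 Cells were treated with or without test agent, alongside a control, for 48h. They were then lysed and analysed by Western blot for Bcl-2 protein and cleaved caspase 3.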

NCI-H460 [26] = test: Induction of apoptosis in human NCI-H460 cells assessed as caspase-3 cleavage after 48 hrs by Western blot method; format: functional, cell-based; procedure, shortened: as §2
[27] = target: Vascular endothelial growth factor receptor 3 (Homo sapiens, UniProt P35916); test: Inhibition of recombinant human N-terminal GST-tagged FLT4 (800-end residues) expressed in baculovirus infected sf21 cells
Vascular endothelial growth factor receptor 3, sequence (P35916 whole entry): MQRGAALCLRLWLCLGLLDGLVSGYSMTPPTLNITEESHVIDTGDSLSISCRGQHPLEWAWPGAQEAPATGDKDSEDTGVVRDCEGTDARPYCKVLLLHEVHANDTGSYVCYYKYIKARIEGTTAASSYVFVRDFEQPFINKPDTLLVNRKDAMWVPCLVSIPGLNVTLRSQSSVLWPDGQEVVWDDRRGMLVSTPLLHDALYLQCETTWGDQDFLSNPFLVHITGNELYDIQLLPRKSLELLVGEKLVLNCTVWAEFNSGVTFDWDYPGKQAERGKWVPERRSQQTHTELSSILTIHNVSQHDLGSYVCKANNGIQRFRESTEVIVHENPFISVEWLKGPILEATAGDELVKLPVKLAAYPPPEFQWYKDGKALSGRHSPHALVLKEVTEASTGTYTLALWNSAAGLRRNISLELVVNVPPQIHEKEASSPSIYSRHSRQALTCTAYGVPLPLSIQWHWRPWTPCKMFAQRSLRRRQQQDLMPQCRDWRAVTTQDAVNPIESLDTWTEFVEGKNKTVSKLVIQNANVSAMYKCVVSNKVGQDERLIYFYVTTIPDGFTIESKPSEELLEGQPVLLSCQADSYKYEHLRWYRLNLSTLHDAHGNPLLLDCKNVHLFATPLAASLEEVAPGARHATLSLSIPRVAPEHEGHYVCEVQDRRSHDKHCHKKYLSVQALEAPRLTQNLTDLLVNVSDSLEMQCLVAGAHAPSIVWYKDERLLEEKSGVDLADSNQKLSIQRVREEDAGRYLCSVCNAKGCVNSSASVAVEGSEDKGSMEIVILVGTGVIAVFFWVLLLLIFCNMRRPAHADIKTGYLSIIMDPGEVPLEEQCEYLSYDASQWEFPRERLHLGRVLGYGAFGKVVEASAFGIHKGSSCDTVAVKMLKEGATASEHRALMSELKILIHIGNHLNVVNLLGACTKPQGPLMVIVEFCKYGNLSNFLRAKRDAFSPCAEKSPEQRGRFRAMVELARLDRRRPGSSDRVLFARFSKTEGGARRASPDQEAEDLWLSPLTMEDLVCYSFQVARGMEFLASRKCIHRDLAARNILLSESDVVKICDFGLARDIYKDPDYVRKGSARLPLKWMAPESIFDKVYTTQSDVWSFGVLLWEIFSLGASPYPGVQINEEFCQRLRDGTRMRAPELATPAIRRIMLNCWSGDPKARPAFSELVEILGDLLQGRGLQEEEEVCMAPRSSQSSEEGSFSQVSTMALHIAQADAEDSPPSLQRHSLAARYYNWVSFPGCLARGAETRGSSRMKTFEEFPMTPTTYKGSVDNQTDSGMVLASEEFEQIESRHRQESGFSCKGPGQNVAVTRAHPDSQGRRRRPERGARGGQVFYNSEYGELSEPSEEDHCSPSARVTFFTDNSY

Histone deacetylase 1 [28] = target: T2, Histone deacetylase 1; test: Inhibition of HDAC1 in human NCI-H460 cells assessed as increase in acetylated-histone H3 level at 1 to 5 uM after 48 hrs by Western blot method; format: cell-based
NCI-H460 [29] = test: Induction of apoptosis in human NCI-H460 cells assessed as reduction in Bcl2 protein expression after 48 hrs by Western blot method; format: functional, cell-based; procedure, shortened: as §2
LIM domain kinase 1 = LIM domain kinase 1 (Homo sapiens, UniProt P53667); test: Inhibition of recombinant human N-terminal His6-tagged LIMK1 (285 to 638 residues) expressed in baculovirus infected sf21 cells
LIM domain kinase 1, sequence (P53667 whole entry, the tested form may be a part): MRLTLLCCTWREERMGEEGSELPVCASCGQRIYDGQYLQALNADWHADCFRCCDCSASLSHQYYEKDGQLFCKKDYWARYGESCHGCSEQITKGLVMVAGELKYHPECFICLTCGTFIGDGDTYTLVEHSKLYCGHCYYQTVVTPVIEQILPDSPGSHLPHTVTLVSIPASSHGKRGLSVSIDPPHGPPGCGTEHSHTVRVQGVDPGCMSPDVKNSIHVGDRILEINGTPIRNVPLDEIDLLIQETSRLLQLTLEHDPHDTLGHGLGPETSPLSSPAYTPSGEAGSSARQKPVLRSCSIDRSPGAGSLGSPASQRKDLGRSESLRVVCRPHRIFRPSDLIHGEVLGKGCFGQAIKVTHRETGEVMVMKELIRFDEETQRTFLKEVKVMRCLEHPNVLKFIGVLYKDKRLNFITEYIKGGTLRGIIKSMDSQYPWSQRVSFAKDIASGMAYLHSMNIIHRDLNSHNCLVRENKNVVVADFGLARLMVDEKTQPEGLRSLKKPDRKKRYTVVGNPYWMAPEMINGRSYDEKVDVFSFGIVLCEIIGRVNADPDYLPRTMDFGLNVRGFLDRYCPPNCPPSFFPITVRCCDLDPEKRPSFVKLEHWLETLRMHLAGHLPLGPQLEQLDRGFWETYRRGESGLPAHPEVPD

HepG2 [30] = test: Induction of apoptosis in human HepG2 cells after 48 hrs by annexin V-FITC/propidium iodide staining based flow cytometry; format: functional, cell-based

IC50 [1]: 53 nM | inhibition (CDK4/CDK9 (Homo sapiens) [9]): Active | IC50 [11]: 84 nM | AUC(0-inf) [12]: 6160 ng·h/mL | inhibition [17]: 66% | inhibition (Histone deacetylase 1 [20]): Active | solubility at 24 h [21]: 0.35 µg/mL (≈ 0.653 µM) | IC50 (Histone deacetylase 1 [22]): 2.2 nM | inhibition (CDK4/CDK9 (Homo sapiens) [24]): Active | IC50 [27]: 43 nM | inhibition (Histone deacetylase 1 [28]): Active | IC50 (LIM domain kinase 1): 44 nM
Structure (SMILES): CN(C)C(=O)c1cc2cnc(Nc3ccc(NC(=O)CCCCCCC(=O)NO)cc3)nc2n1C1CCCC1
Activity (Hep 3B2 [2]): Active | Activity (Hep 3B2 [3]): 72.8% | Activity (HepG2 [4]): 11.7% | Activity (T47D [5]): 43.2% | Activity (T47D [6]): 8.44% | Activity (MDA-MB-231 [7]): Active | Activity (NCI-H460 [8]): 3.95% | Activity (MDA-MB-231 [10]): 90.3% | Activity (T47D [13]): 37.1% | Activity (NCI-H460 [14]): Active | Activity (MDA-MB-231 [15]): Dose-dependent effect | Activity (HepG2 [16]): 6.13% | Activity (T47D [18]): 6.7% | Activity (NCI-H460 [19]): Active | Activity (A549): 59.8% | IC50 (4T1): 1110 nM | Activity (NCI-H460 [23]): 5.58% | Activity (Mus musculus): Non-Toxic | Activity (T47D [25]): Active | Activity (NCI-H460 [26]): Active | Activity (NCI-H460 [29]): Active | Activity (HepG2 [30]): Dose-dependent effect
